Screening data (PubChem)
Compounds with a hit are over-represented: about 2.3% of the library has one in this group of screens.
ARFGAP1 inhibitor = inhibits rat ARF GTPase activating protein 1; Q62848; Arfgap1-stimulated ARF1 GTP hydrolysis, GDP FP detection; inhibition, % at 16.5 µM; 360,000 compounds, 0.26% hits;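 active = inhibition above a per-plate limit, mean inhibition of low control wells plus 3 SD, cut at about 25% in these data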
Target sequence (Q62848 1-136 limits assumed): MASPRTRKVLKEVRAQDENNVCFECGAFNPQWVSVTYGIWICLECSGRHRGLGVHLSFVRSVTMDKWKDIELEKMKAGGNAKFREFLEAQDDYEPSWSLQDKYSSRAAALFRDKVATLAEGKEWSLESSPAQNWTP
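Material: truncated rat Arfgap1 GAP domain; Incubation: compound-enzyme preincubation 20 min, reaction 120 min, detection 60 min, 25 °C; Read-out: percent inhibition of Arfgap1-stimulated GTP hydrolysis; Technique: FP, GDP Alexa 633 tracer displaced from anti-GDP antibody, 620/688 nm; Controls: No-Arfgap1 wells (100%) versus DMSO full-reaction wells (0%); Replication: single well per compound.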
HGIII-sPLA2 inh = Inhibits HGIII-sPLA2 liposome hydrolysis, primary screen; AID 743126; inhibition, % at 12.2 µM; 370,000 compounds, 0.56% hits; QFRET BODIPY PC-A2 liposome hydrolysis, fluorescence; Q9NZ20;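 active = inhibition above mean plus 3 SD of compounds lying within the high and low control bounds, cut at about 19% in these data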
Calb FLC = C. albicans growth modulation with fluconazole | 300,000 compounds, 0.57% hits | growth inhibition, % (test concentration not listed) | AID 1979 | C. albicans CaCi-2 + fluconazole, Alamar Blue growth, 48 h;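 active = growth inhibition above about 58% in most replicates, limit read from the data, passing the limit was not always enough; inconclusive = exactly half the replicates above a set limit; inactive = most replicates below a set limit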;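 also: all wells also contain fluconazole at 8 µg/ml as a sub-toxic cotreatment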
ASAP1 inh = blocks human ASAP1-stimulated Arf1 GTP hydrolysis; Q9ULH1; GDP FP detection; inhibition, % at 16.5 µM; 360,000 compounds, 0.19% hits; AID 624377; in the data active = inhibition above about 25%
Target sequence (Q9ULH1 325-724 limits assumed): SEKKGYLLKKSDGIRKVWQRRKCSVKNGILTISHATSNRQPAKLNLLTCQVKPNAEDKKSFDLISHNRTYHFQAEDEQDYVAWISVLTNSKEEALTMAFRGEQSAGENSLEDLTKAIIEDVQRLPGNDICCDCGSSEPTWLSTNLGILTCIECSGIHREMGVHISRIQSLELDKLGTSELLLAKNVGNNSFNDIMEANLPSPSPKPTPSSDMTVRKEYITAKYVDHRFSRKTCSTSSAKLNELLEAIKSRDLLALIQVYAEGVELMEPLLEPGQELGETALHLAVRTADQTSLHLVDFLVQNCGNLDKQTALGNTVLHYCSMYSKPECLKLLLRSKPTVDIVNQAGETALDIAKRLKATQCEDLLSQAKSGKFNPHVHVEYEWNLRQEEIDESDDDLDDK
SKKanGAS inh = SKKanGAS growth inhibition; S. pyogenes SKKanGAS, kanamycin growth, BacTiter-Glo, 6 h; AID 1662; inhibition, % at 7.5 µM; 300,000 compounds, 1.3% hits;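 active = mean replicate score, as percent of positive control median, at least 50; inconclusive = mean below 50 but one replicate at or above 50; inactive = mean and every replicate below 50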;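 also: strain carries kanamycin resistance gene driven by streptokinase promoter and grows in 40 µg/ml kanamycin; loss of luminescence reflects streptokinase promoter inhibition or plain growth inhibition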
hGIII sPLA2 conf = human GIII-sPLA2 inhibition, confirmation. shares compounds with HGIII-sPLA2 inh. recombinant hGIII-sPLA2, BODIPY PC-A2 QFRET fluorescence. inhibition, % at 12.2 µM. 2,000 compounds, 34% hits;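 active = mean inhibition across triplicates above the hit cutoff set in the earlier primary screen, cut at about 19% in these data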
535nm interf = optically interferes with 535nm fluorescence in sPLA2 counter-screen; shares compounds with HGIII-sPLA2 inh; BODIPY FL product fluorescence interference, QFRET; inhibition, % at 12.2 µM; 2,000 compounds, 8.5% hits;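 active = average inhibition above the solvent-only control mean plus 3 SD, cut at about 6% in these data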
535nm interf DR = counter-screen for HGIII-sPLA2 inhibitors: 535nm fluorescence interference, dose response. 240 tested, under 10 active. shares compounds with HGIII-sPLA2 inh. BODIPY FL product fluorescence interference, cell-free. IC50, µM;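 active = IC50 at or below 10 µM; inactive = IC50 above 10 µM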
Numbers stand for hits; . = inactive; ? = inconclusive; / = no result given.

SMILES | ARFGAP1 inhibitor | HGIII-sPLA2 inh | Calb FLC | ASAP1 inh | SKKanGAS inh | hGIII sPLA2 conf | 535nm interf | others
CCn1ccnc1CN1CCc2c([nH]c3ccccc23)C1C(C)(C)C (stereo unspecified) | . | . | . | . | . | / | /
COC(=O)[C@]12C[C@H](CC(=O)NCc3cccc4ccccc34)C(=O)N(Cc3cccc4ccccc34)C1=C[C@H](C(C)C)O[C@@H]2C1CC1 | / | . | / | / | / | / | /
Cc1ccccc1C(=O)Nc1ccc(C(=O)NNC(=O)CCCOc2ccc(Cl)cc2Cl)cc1 | . | . | . | . | . | / | /
CCOc1ccc(CSC(=N)N)cc1Cl | . | 25.9 | . | . | . | . | .
Fc1ccccc1Cn1ccc2ccc(-c3ccc4ccn(Cc5ccccc5)c4c3)cc21 | / | . | / | / | / | / | /
C/C(=N\NC(=S)NCc1ccccc1)c1ccc2ccccc2c1 | . | 19 | . | . | . | . | .
COc1ccc(NC(=S)NCCCN2CCOCC2)cc1 | . | 22.5 | . | . | . | . | .
COC(=O)C12C=C3CC(C4CC4)=C3C(=O)N1Cc1[nH]c3ccccc3c1C2 (stereo unspecified) | / | . | / | / | / | / | /
O=C(COC(=O)c1c2c(nc3ccccc13)/C(=C\c1cccs1)CCC2)Nc1ccccc1 | . | . | . | . | . | / | /
NC(c1csc(Nc2cc(Oc3ccccc3)ncn2)n1)c1ccccc1Cl (stereo unspecified) | . | 21.2 | / | . | / | . | .
COC(=O)c1c(NC(=S)Nc2cc(OC)c(Cl)cc2OC)sc2c1CCCCC2 | . | 25.2 | . | . | . | 26.4 | 11.3
ClCc1nc2ccccc2n1Cc1ccccc1 | . | . | . | . | . | / | /
Nc1[nH]c(C(=O)c2ccccc2)c(-c2cccc3ccccc23)c1C(=O)NCc1ccc(Cl)cc1Cl | . | . | / | . | / | / | /
O=C(Oc1ccc(-c2cnc3ccccc3n2)cc1)c1cc([N+](=O)[O-])ccc1Cl | . | . | . | . | . | / | /
NC(=S)N/N=C1\CC(c2ccc3c(c2)OCCO3)Oc2ccc(F)cc21 (stereo unspecified) | . | 21 | . | . | . | . | .
O=C(Cc1cnn(-c2ccccc2)c1)c1ccc(O)c(O)c1O | . | 24.1 | ? | . | . | . | .
O=c1cc(-c2ccccc2)cc(-c2ccccc2)n1O | . | 21 | . | . | . | . | .
N#Cc1c(-c2ccccc2)cc(C2CC2)nc1SCC(=O)c1cccs1 | . | . | . | . | . | / | /
O=C(CSc1nnc(SCc2cccc3ccccc23)s1)Nc1ccc(S(=O)(=O)Nc2nccs2)cc1 | / | . | / | / | / | / | /
O=C(NC1CCc2ccccc21)c1cc(-c2ccc(Cl)cc2)nc2ccccc12 (stereo unspecified) | / | . | / | / | / | / | /
C=CCn1c(CSc2ccc(C)cc2)n[nH]c1=S | . | 22 | . | . | . | 25 | .
COC(=O)[C@]12C[C@H](CC(=O)NCCCN3CCCC3=O)C(=O)N(CCC3=CCCCC3)C1=C[C@H](C1CCCC1)O[C@@H]2C | / | . | / | / | / | / | /
COc1ccc2c(c1)C1NC(=S)N[C@@](C)(O2)C1C(=O)Nc1ccccc1 (stereo partly specified) | . | 20.9 | . | . | . | 23.9 | .
Fc1ccc2nc(-c3ccc(CN4CCC5(CC4)CNc4ccccc45)cc3)c(-c3ccccc3)nc2c1 | . | 20.1 | / | . | / | . | .
CCCn1c(=O)c2ccccc2n2c(SCCOc3ccc(C)cc3)nnc12 | . | 19 | . | . | . | . | .
SMILES | ARFGAP1 inhibitor | HGIII-sPLA2 inh | Calb FLC | ASAP1 inh | SKKanGAS inh | hGIII sPLA2 conf | 535nm interf | others
O=C(NC(=S)Nc1cccnc1)c1cccc(Br)c1 | . | . | . | . | . | / | /
Cc1ccc(-c2nnc(SCC(=O)NNC(=S)Nc3ccccc3)n2C2CCCCC2)cc1 | / | 28.4 | / | / | / | 33.3 | . | 535nm interf DR=.
CCc1cc2c(=O)[nH]c(COC)nc2s1 | . | 19.3 | . | . | . | . | .
FC(F)(F)c1cc(-c2ccccc2)nc(-n2cc(Cl)cn2)n1 | . | . | . | . | . | / | /
CCC(=O)Nc1ccc(C(=O)NCc2ccccn2)cc1 | . | 20 | . | . | . | . | .
O=C(N/N=C/c1c(O)ccc2ccccc12)c1ccc(Br)o1 | . | 19.4 | . | . | 105.6 | . | .
